DNMT1 inh = blocks human DNA methyltransferase DNMT1. DNMT1 molecular beacon, Hinp1I cleavage, fluorescence. inhibition (reported as % activation of signal), % at 10 µM. actives 0.83% (n = 360,000); in the data active = inhibition above about 50%
LMPTP block = LMPTP (human) inhibition; P24666; recombinant LMPTP-A, OMFP fluorogenic substrate, fluorescence intensity; inhibition, % at 20 µM; actives 0.22% (n = 360,000); AID 651560;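 active = compounds that cut the enzyme signal by at least half of the control window in the single-dose screen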
Target sequence (P24666 whole entry, looked up): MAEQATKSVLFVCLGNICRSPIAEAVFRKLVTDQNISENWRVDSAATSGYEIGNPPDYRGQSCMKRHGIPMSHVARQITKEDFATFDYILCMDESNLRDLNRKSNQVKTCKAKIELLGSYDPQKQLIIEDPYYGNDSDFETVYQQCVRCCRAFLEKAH
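Test system – LMPTP-A phosphatase enzyme · Quantity – 0.625 nM LMPTP-A final · Reagent – OMFP substrate, 400 µM final · Dosing – one test concentration per compound, 20 µM, with 3% DMSO overall · Timing – 50 min enzyme reaction at room temperature, protected from light · Detection – fluorescence intensity · Controls – substrate-only low control, DMSO enzyme-plus-substrate high control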
GRK2 aptamer HTS = inhibitors of human GRK2 displacing RNA aptamer. P25098. bead flow cytometry, FAM-aptamer displacement from GRK2. inhibition of aptamer binding, % at 10 µM. actives 0.59% (n = 330,000). AID 488847;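 active = inhibition of aptamer binding above 40%, roughly 3 SD of noise, on plates passing a quality check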;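 also: median bead fluorescence of bound FAM aptamer so fluorescent compounds give negative values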
Scp-1 inhibitor = Scp-1 (human) phosphatase inhibition | Q9GZU7 | inhibition, % at 20 µM | actives 0.88% (n = 340,000) | Recombinant Scp1, phosphopeptide, malachite green phosphate absorbance;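 active = inhibition above about 50% at 20 µM, limit read from the data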
Target sequence (Q9GZU7 76-261 limits assumed): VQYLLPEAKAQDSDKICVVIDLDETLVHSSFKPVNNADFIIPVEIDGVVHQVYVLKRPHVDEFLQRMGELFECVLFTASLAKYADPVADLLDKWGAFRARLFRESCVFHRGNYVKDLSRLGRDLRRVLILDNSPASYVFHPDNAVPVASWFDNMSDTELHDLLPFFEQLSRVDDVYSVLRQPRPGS
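System: truncated SCP-1 phosphatase (76-261aa); medium: Tris acetate buffer pH 5.5 with MgCl2 and Tween-20; incubation: 45 min room-temperature reaction, 5 min colour, 30 min stabiliser; compound: single 20 µM dose, 1% DMSO; reagent: Phosphorylated 17-residue peptide substrate; read-out: % inhibition at 20 µM; technique: colorimetric free-phosphate detection, absorbance 630 nm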
SUMO1 PPI mod = alters human SUMO1 binding to SIM partners. P63165. SUMO1 binding to a labelled peptide, TR-FRET, 1 h. inhibition, % at 20 µM. actives 0.33% (n = 360,000). AID 602429; in the data active = inhibition above about 37%
Target sequence (P63165 whole entry, looked up): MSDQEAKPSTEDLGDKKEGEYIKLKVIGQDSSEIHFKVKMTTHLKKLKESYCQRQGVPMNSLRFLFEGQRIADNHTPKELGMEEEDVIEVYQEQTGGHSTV
STEP inh = inhibitors of human striatal-enriched phosphatase STEP; inhibition, % at 20 µM; recombinant STEP, OMFP fluorogenic substrate, fluorescence; actives 0.25% (n = 360,000); P54829;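 active = inhibition at 20 µM, scaled per plate between control wells, above about 37%, limit read from the data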
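System: STEP phosphatase, cell-free reaction; Buffer or medium: Bis-Tris pH 6.0 buffer with DTT, detergent; Incubation: 20 min at room temperature, dark; Measured by: fluorescence, 480/540 nm.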
DNMT1 interf DR = shows spectral interference in the DNMT1 beacon assay. 200 tested, under 10 active. molecular beacon fluorescence, spectral interference counter-screen. shares compounds with DNMT1 inh. IC50, µM
DNMT1 confirm = DNMT1 inhibition confirmation, single concentration | actives 8% (n = 2,300) | shares compounds with DNMT1 inh | DNMT1 molecular beacon HinP1I cleavage, fluorescence | inhibition, % at 10 µM;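 active = average inhibition of at least 30% in the single-concentration confirmation test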
DNMT1 interf = shows spectral interference in the DNMT1 beacon assay; activation (fluorescence interference), % at 10 µM; actives 1% (n = 2,300); AID 602387; shares compounds with DNMT1 inh; DNMT1 molecular beacon spectral interference counterscreen, fluorescence 485/520;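 active = activation of at least 30% at 10 µM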;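 also: DNMT1 catalytic domain with a HinP1I cleavage step and a FAM/dabcyl DNA beacon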
STEP conf = confirmation of human STEP phosphatase inhibitors; shares compounds with STEP inh; recombinant STEP, OMFP fluorogenic substrate, fluorescence; inhibition, % at 20 µM; actives 32% (n = 520)
Each line names hits and unclear results; the compound was inactive in the other large screens (follow-up assays come after a bar, where shown). The list is not random: actives were taken first. Their share in the collection is about 2.1%. Unless noted, no rule for the calls is given here.

O=C(O)/C=C/C(=O)Nc1ccc(Oc2ccc(NC(=O)/C=C/C(=O)O)cc2)cc1	none (no result: DNMT1 inh, LMPTP block, Scp-1 inhibitor, SUMO1 PPI mod, STEP inh)
Cc1cn(C2CCCCO2)c(=O)nc1NO (stereo not drawn)	none (no result: GRK2 aptamer HTS)
COc1ccc(C2=NN(c3ccc(C=O)cc3)C(c3ccccc3)C2)cc1 (stereo not drawn)	none (no result: DNMT1 inh, LMPTP block, SUMO1 PPI mod, STEP inh)
CCc1ccc(S(=O)(=O)NCc2ccc(C(=O)NCCN(Cc3ccccc3)C(C)C)cc2)cc1	none (no result: GRK2 aptamer HTS, Scp-1 inhibitor)
O=C(COC(=O)c1ccccc1O)Nc1cc([N+](=O)[O-])ccc1Cl	none
NC(=NCc1ccc2c(c1)OCO2)NC(=O)c1ccccc1	STEP inh 70.3 (no result: GRK2 aptamer HTS) | STEP conf 34.7
COC(=O)CNc1nc(C2CC2)nc2c1nnn2Cc1ccccc1Cl	none
Cc1ccc(NC(=S)N(CCN(C)C)Cc2cccs2)c(C)c1	STEP inh 72 | STEP conf 42
COc1ccc(-c2csc(N(CCCN3CCOCC3)C(=O)c3ccco3)n2)cc1	none
CC(C)OCCCn1c(=N)c(C(N)=S)cc2c(=O)n3ccccc3nc21	DNMT1 inh 64 | DNMT1 confirm inactive | DNMT1 interf inactive
CCSc1nc2c(c(=O)[nH]c(=O)n2C)n1C/C=C(/C)Cl	none
O=c1c2ccccc2nc2sc(Nc3cccc(Cl)c3)nn12	DNMT1 inh 107, LMPTP block 72, STEP inh 70 | DNMT1 confirm inactive | DNMT1 interf inactive | STEP conf inactive
CCN(C1=NS(=O)(=O)c2ccccc21)N(CC)S(=O)(=O)c1ccc(C)cc1	STEP inh 73 | STEP conf inactive
Cc1cccc(CN2CCN(Cc3cccc(-n4cccn4)c3)CC2CCO)n1 (stereo not drawn)	none
O=C(O)c1cc(O)c2c(c1)C(=O)c1cccc(O)c1C2=O	DNMT1 inh 69.4, Scp-1 inhibitor 64.6 | DNMT1 confirm inactive | DNMT1 interf inactive
COCCCN(C(=O)c1cc2c(s1)CCC2)c1c(N)n(Cc2ccccc2)c(=O)[nH]c1=O	none
C=CCOc1ccc(/C=C/C(=O)OCC(=O)N2CCC(c3ccccc3)=N2)cc1	none
NC(N)=NCCCS(=O)(=O)Nc1ccc(Nc2c3ccccc3nc3cc([N+](=O)[O-])ccc23)cc1	DNMT1 inh 67, LMPTP block 63, STEP inh 48 (no result: GRK2 aptamer HTS) | DNMT1 interf DR inactive | DNMT1 confirm 72 | DNMT1 interf inactive | STEP conf inactive
COc1ccc(NC(=S)N(CCCN2CCC(C)CC2)Cc2cccs2)cc1Cl	STEP inh 56.2 | STEP conf 27.0
COc1ccc(NC(=O)CC2Nc3cc(C)c(C)cc3NC2=O)c([N+](=O)[O-])c1 (stereo not drawn)	DNMT1 inh 59 | DNMT1 confirm inactive | DNMT1 interf inactive
CC(C)(C)OC(=O)N1CCc2onc(-c3ccc(Br)cc3)c2C1=O	none (no result: GRK2 aptamer HTS, Scp-1 inhibitor)
CCOc1cc(C(=O)NCCC(=O)N2CCC3(CC2)NCCc2[nH]cnc23)cc(OCC)c1OCC	STEP inh 45 | STEP conf inactive
Cc1ccsc1C(=O)N1CCC(CO)(Cc2ccccc2)CC1	none
COc1ccc(CN2CCN(c3ccccc3OC)CC2)cc1OC	DNMT1 inh 67, STEP inh 91 | DNMT1 confirm inactive | DNMT1 interf inactive | STEP conf inactive
NC1(CO)COC(c2ccccc2)OC1 (stereo not drawn)	none (no result: GRK2 aptamer HTS, Scp-1 inhibitor)
CCOC(=O)c1ccc(CNS(=O)(=O)c2c(C)ccc3nsnc23)o1	DNMT1 inh 69 | DNMT1 confirm inactive | DNMT1 interf inactive
Cc1cc(C)c(NC(=S)NCC2CCN(C(C)c3ccccc3)C2)c(C)c1 (stereo not drawn)	STEP inh 95 | STEP conf 83
Cc1ccc(C(=O)N2CCN(c3ccccn3)CC2)cc1Cl	none
Cc1ccc(-n2cc3c(-c4cccc(Br)c4)nnc(C)c3n2)cc1	DNMT1 inh 64 | DNMT1 confirm inactive | DNMT1 interf inactive
CC(C)NS(=O)(=O)c1ccc(NC(=O)Cc2cccs2)cc1	none
CCn1nc(CC(C)C)cc1C(=O)N1CCCC(Nc2ccc(OC)cc2)C1 (stereo not drawn)	none
Oc1ccc(C=NC2CCCCC2)cc1	none
C[C@@H](NC(=O)c1ncn2c1c(=O)[nH]c1ccc(Br)cc12)c1ccccc1	DNMT1 inh 93, LMPTP block 58, STEP inh 50 (no result: GRK2 aptamer HTS, Scp-1 inhibitor) | DNMT1 confirm inactive | DNMT1 interf inactive | STEP conf inactive
CCOC(=O)c1cnn(C)c1NC(=O)c1ccc([N+](=O)[O-])cc1	none
CCOC(=O)COc1ccc(/C=C2\NC(=S)N(CC)C2=O)cc1	none
Cc1sc2nc(CSC(C)C(=O)Nc3ccc(Cl)cn3)[nH]c(=O)c2c1C (stereo not drawn)	STEP inh 79 | STEP conf 60
Cc1ccc(NC(=O)CN2C(=O)S/C(=C/c3ccc(-c4cc(C(=O)O)ccc4C)o3)C2=O)cc1C	DNMT1 inh 111, Scp-1 inhibitor 73 | DNMT1 interf DR inactive | DNMT1 confirm 118 | DNMT1 interf inactive
CCOC(=O)N1CCC(N(CCN(C)C)C(=S)Nc2cc(Cl)ccc2C)CC1	STEP inh 65.1 | STEP conf 35.6
CC1(C)CC(NC(=O)Cc2ccccc2)CC(C)(C)N1	none
COC(=O)c1ccccc1CSc1nsc(/C=C/N(C)C)c1C#N	STEP inh 86 | STEP conf 103
O=c1c2c3nc4ccccc4nc3n(-c3ccc4c(c3)OCCO4)c2ncn1C1CCCC1	DNMT1 inh 72, Scp-1 inhibitor 85, STEP inh 51 | DNMT1 confirm inactive | DNMT1 interf inactive | STEP conf inactive
O=C(NCCN1CCN(C(=O)c2ccc(F)cc2)CC1)C(=O)NCc1ccccc1	none
CC(NC(=O)c1ccc(CS(C)(=O)=O)cc1)c1cccc2ccccc12 (stereo not drawn)	none
CC1CCN(c2c([N+](=O)[O-])c(=O)oc3ccccc23)CC1	STEP inh 53.0 | STEP conf inactive
Cn1c(CCC(=O)O)nc2cc(S(=O)(=O)N3CCCCC3)ccc21	none

Screening results from PubChem.
